Reference: ChEMBL document CHEMBL4414568, “Development of Novel Irreversible Pyruvate Kinase M2 Inhibitors” (J Med Chem, 2019)
Calls of active or inactive are those of the source. No cut-off for these calls is given here.

Key:
NCI-H1650 = test: Antiproliferative activity against human NCI-H1650 cells harboring EGFR mutant assessed as reduction in cell viability incubated for 24 hrs by MTT assay; assay type: functional, cell-based; details: NCI-H1650, 24 h
Outline: (§1)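 Cells seeded at 3,500 per well in 10% FBS and left overnight, then exposed to test agent or vehicle in 5% FBS for 24 h. MTT added for 1 h, then medium swapped for DMSO and absorbance read at 560 nm. Viability given as percent of vehicle-treated control. Run in triplicate.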

NCI-H1975 = test: Antiproliferative activity against human NCI-H1975 cells harboring EGFR mutant assessed as reduction in cell viability incubated for 24 hrs by MTT assay; assay type: functional, cell-based; details: NCI-H1975, 24 h; outline: as §1
PC-3 = test: Antiproliferative activity against human PC3 cells assessed as reduction in cell viability incubated for 24 hrs by MTT assay; assay type: functional, cell-based; details: PC-3, 24 h; outline: as §1
PC-9 [1] = test: Induction of basal oxygen consumption rate in human PC9 cells at 0.25 to 1 uM measured after 4 hrs in absence of glucose by seahorse XF96 flux analyser based assay; assay type: functional, cell-based
Outline: (§2)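 PC-9 cells, 5 × 10^4 per well, seeded 24 h ahead, then treated with DMSO or compound at 0.25, 0.5 or 1 µM for 4 h at 37 °C. Cells held 1 h without CO2 in glycolysis medium. Seahorse glycolysis stress test with serial injections of 10 mM glucose, oligomycin and 50 mM 2-DG; ECAR and OCR recorded together. Six wells per point.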

NCI-H157 = test: Antiproliferative activity against human NCI-H157 cells assessed as reduction in cell viability incubated for 24 hrs by MTT assay; assay type: functional, cell-based; details: NCI-H157, 24 h; outline: as §1
Pyruvate kinase PKM [2] = biological target: T1, Pyruvate kinase PKM (Homo sapiens, UniProt P14618); test: Inhibition of PKM2 in human PC9 cells at 0.25 uM using PEP as substrate incubated for 6 hrs by OxiRed probe-based colorimetric analysis; assay type: cell-based
Outline: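 PC-9 cells seeded at 5 × 10^5 cells/mL, after 24 h given 0.25 µM compound or DMSO for 6 h. Lysate pyruvate kinase activity read with a colorimetric kit measuring H2O2 made from PEP and […] through PK and then pyruvate oxidase. n = 3.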
Target sequence in this assay (P14618 2-531 limits assumed): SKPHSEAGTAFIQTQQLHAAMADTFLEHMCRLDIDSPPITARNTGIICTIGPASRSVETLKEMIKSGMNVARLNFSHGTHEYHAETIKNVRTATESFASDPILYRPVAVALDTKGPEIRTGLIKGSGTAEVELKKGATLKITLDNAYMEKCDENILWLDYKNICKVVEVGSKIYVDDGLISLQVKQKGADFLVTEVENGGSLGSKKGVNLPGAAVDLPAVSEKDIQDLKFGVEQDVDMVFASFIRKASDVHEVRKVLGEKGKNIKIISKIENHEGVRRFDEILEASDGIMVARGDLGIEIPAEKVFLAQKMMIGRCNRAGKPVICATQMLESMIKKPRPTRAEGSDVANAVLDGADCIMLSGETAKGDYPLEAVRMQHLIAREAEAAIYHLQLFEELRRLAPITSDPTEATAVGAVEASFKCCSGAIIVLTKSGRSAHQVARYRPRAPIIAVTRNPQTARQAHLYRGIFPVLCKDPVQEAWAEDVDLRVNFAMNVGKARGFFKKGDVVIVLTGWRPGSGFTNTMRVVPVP

[3] = biological target: T2, Phosphoglycerate kinase 1 (Homo sapiens) (UniProt P00558); test: Binding affinity to PGK1 in human PC9 cells incubated for 1 hr by ABPP-SILAC assay; assay type: cell-based
T2 sequence (whole entry): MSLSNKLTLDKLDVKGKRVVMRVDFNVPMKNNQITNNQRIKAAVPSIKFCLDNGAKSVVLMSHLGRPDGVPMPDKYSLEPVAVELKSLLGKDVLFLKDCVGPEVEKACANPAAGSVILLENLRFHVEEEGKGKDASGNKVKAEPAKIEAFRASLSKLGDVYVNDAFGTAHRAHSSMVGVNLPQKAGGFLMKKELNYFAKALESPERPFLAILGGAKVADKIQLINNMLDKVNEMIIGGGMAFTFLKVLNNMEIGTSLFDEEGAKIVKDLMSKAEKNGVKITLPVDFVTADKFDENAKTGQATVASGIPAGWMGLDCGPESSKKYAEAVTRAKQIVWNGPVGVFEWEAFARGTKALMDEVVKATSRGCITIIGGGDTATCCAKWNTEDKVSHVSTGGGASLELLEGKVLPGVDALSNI
Outline: (§3)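 PC-9 cells passaged at least six times in SILAC DMEM with 10% dialyzed FBS plus 100 µg/mL light or 13C/15N-labeled Arg/Lys. Heavy cells got ABPP probe (1 µM) and light cells DMSO, 1 h at 37 °C. Cells mixed 1:1, sonicated, spun at 100,000g, protein normalized to 1 mg/mL. Click biotin-azide, streptavidin bead pulldown 16 h at 4 °C, SDS-PAGE, on-bead trypsin digestion, LC-MS/MS.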

PC-9 [4] = test: Down regulation of PKM2 expression in human PC9 cells incubated for 24 hrs by Western blot analysis; assay type: functional, cell-based
Outline: (§4)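 PC-9 cells seeded at 5 × 10^5 cells/mL; after 24 h given 0–1 µM compound or DMSO for 24 h. Lysates run on 10% SDS-PAGE, transferred to nitrocellulose, probed for PKM2, EGFR, p-STAT3, STAT3, p-β-catenin, β-catenin and β-actin with HRP secondaries, ECL detection.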

[5] = biological target: T3, Citrate synthase, mitochondrial (Homo sapiens) (UniProt O75390); test: Binding affinity to CS in human PC9 cells incubated for 1 hr by ABPP-SILAC assay; assay type: cell-based; outline: as §3
T3 sequence (whole entry): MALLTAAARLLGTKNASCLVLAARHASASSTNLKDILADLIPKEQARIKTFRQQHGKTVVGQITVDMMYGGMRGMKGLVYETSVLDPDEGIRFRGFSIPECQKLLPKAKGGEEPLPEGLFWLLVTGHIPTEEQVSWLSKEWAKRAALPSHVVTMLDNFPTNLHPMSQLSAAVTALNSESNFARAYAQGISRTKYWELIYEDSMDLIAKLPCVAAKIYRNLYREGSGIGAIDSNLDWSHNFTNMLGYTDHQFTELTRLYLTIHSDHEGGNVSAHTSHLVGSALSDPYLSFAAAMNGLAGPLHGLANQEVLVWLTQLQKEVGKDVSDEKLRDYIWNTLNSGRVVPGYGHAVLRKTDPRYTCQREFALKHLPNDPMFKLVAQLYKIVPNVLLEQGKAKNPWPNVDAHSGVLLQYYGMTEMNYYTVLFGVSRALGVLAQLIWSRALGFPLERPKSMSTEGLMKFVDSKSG

Pyruvate kinase PKM [6] = biological target: T1, Pyruvate kinase PKM; test: Inhibition of PKM2 in human PC9 cells assessed as increase in oxygen consumption rate at 0.25 to 1 uM preincubated for 4 hrs followed by glucose/oligomycin/2-DG addition and measured after 1 hr by seahorse XFe96 analyser based assay; assay type: cell-based; outline: as §2
Target sequence in this assay (P14618 2-531 limits assumed): as the sequence (P14618 2-531 limits assumed) above

Pyruvate kinase PKM [7] = biological target: T1, Pyruvate kinase PKM; test: Inhibition of recombinant human N-terminal His-tagged PKM1 expressed in Escherichia coli at 0.125 to 0.5 uM using PEP as substrate incubated for 20 mins by OxiRed probe-based colorimetric analysis
Outline: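 Recombinant PKM1 or PKM2 incubated with compound at room temperature for 20 min. Remaining activity measured by the same colorimetric kit: PEP + […], PK then pyruvate oxidase, H2O2 read-out. n = 3.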
Target sequence in this assay (P14618 whole entry): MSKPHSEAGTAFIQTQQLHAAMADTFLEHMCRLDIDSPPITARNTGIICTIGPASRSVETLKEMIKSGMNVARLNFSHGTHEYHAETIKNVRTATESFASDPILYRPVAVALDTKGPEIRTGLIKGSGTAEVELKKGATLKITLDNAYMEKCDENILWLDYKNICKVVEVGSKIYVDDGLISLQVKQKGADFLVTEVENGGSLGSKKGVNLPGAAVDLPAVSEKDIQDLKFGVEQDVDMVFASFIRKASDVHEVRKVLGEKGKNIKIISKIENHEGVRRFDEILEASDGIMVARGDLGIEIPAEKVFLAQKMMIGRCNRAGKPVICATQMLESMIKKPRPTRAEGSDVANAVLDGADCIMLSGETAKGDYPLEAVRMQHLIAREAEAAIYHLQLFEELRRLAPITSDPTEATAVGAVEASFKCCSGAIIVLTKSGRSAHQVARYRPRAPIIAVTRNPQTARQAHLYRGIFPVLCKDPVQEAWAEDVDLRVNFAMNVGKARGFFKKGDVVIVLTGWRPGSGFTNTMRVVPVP

Pyruvate kinase PKM [8] = biological target: T1, Pyruvate kinase PKM; test: Inhibition of PKM2 in human PC9 cells assessed as decrease in extracellular acidification rate preincubated for 4 hrs followed by glucose/oligomycin/2-DG addition and measured after 1 hr by seahorse XFe96 analyser based assay; assay type: cell-based; outline: as §2
Target sequence in this assay (P14618 2-531 limits assumed): as the sequence (P14618 2-531 limits assumed) above

Pyruvate kinase PKM [9] = biological target: T1, Pyruvate kinase PKM; test: Inhibition of PKM2 in human PC9 cells assessed as reduction in STAT3 expression incubated for 24 hrs by Western blot analysis; assay type: cell-based; outline: as §4
Target sequence in this assay (P14618 2-531 limits assumed): as above

[10] = biological target: Alpha-enolase (Homo sapiens) (UniProt P06733); test: Binding affinity to ENOA in human PC9 cells incubated for 1 hr by ABPP-SILAC assay; assay type: cell-based; outline: as §3
Chain of Alpha-enolase (Homo sapiens) (P06733 whole entry): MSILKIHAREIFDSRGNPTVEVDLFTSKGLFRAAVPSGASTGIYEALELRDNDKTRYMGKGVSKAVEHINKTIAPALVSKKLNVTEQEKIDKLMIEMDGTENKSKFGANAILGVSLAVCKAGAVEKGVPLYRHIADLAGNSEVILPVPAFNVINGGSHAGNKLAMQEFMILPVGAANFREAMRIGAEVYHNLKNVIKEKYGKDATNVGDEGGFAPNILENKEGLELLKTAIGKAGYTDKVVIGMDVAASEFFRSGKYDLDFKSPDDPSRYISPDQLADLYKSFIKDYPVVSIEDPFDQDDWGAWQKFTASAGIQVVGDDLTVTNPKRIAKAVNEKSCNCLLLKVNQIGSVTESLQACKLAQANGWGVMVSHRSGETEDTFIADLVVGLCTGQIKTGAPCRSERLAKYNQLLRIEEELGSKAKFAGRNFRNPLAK

Pyruvate kinase PKM [11] = biological target: T1, Pyruvate kinase PKM; test: Inhibition of PKM2 in human PC9 cells assessed as reduction in STAT3 phosphorylation at 0.5 uM incubated for 24 hrs by Western blot analysis; assay type: cell-based; outline: as §4
Target sequence in this assay (P14618 2-531 limits assumed): as the sequence (P14618 2-531 limits assumed) above

MCF7 = test: Antiproliferative activity against human MCF7 cells assessed as reduction in cell viability incubated for 24 hrs by MTT assay; assay type: functional, cell-based; details: MCF7, 24 h; outline: as §1
PC-9 [12] = test: Effect on basal extracellular acidification rate in human PC9 cells at 0.25 to 1 uM measured after 4 hrs in absence of glucose by seahorse XF96 flux analyser based assay; assay type: cell-based; details: pc-9, 4 h; outline: as §2

## C#CC(=O)Nc1ccc(-n2nc(CCC(=O)NC)cc2-c2ccc(-c3ccc(C(F)(F)F)cc3)cc2)cc1
NCI-H1650
  IC50: 200 nM
NCI-H1975
  IC50: 1000 nM
PC-3
  IC50: 600 nM
PC-9 [1]
  Activity: Active
NCI-H157
  IC50: > 2000 nM
Pyruvate kinase PKM [2]
  inhibition: Active
[3]
  Activity: Active
PC-9 [4]
  Activity: Dose-dependent effect
[5]
  Activity: Active
Pyruvate kinase PKM [6]
  inhibition: Active
Pyruvate kinase PKM [7]
  inhibition (INH): Not Active
Pyruvate kinase PKM [8]
  inhibition: Dose-dependent effect
Pyruvate kinase PKM [9]
  inhibition: Dose-dependent effect
[10]
  Activity: Active
Pyruvate kinase PKM [11]
  inhibition: inactive
MCF7
  IC50: 1000 nM
PC-9 [12]
  Activity: Non-Toxic
